# Laboratory results taken from ChEMBL document CHEMBL1938274, “Discovery of potent and specific CXCR3 antagonists” (Bioorg Med Chem Lett, 2012).
# Target: Cytochrome P450 3A4 (Homo sapiens, UniProt P08684)
# Assay: Inhibition of CYP3A4
# Assay type: ADME
# Settings: not given
# Cytochrome P450 3A4, sequence (P08684 whole entry): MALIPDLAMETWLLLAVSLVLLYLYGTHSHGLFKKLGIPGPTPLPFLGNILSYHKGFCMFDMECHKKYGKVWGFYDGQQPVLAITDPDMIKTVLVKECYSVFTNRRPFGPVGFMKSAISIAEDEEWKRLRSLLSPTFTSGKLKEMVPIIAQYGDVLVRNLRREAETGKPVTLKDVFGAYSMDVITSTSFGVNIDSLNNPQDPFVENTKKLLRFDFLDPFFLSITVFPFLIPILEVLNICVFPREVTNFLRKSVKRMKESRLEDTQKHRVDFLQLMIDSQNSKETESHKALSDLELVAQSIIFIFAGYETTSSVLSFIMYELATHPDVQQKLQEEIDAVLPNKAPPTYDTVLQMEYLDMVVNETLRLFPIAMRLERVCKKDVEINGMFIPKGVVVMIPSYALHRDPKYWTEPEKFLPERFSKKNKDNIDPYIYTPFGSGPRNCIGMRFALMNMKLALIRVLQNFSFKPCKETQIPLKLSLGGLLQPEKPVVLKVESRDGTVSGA
row,IC50,SMILES
1,> 10000 nM,C[C@H](c1nc2ncccc2c(=O)n1-c1ccc(Cl)cc1)N(CC1CCS(=O)(=O)CC1)C(=O)Cc1ccc(C(F)(F)F)c(F)c1

# System: not listed separately
# Assay: Apparent oral bioavailability in mouse at 5 mg/kg
# Assay type: ADME, organism-based
# Settings: in vivo, read-out: Fapp
row,bioavailability,SMILES
1,17%,C[C@H](c1nc2ncccc2c(=O)n1-c1ccc(C#N)cc1)N(CC1CCS(=O)(=O)CC1)C(=O)Cc1ccc(F)c(C(F)(F)F)c1
2,17%,CCS(=O)(=O)CCN(C(=O)Cc1ccc(F)c(C(F)(F)F)c1)[C@H](C)c1nc2ncccc2c(=O)n1-c1ccc(C#N)cc1

# System: not listed separately
# Assay: Mean residence time in mouse at 1 mg/kg, iv
# Assay type: ADME, organism-based
# Design: dose 1 mg/kg, route intravenous
# Settings: in vivo
# Procedure, shortened: (§1)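 Single intravenous dose in 10% N,N-dimethylacetamide, 10% ethanol, 30% propylene glycol, 50% water: 1 mg/kg mouse; 0.5 mg/kg rat, beagle dog, cynomolgus monkey. Plasma clearance also given as percent of hepatic blood flow.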
row,MRT,SMILES
1,0.7 h,CCS(=O)(=O)CCN(C(=O)Cc1ccc(F)c(C(F)(F)F)c1)[C@H](C)c1nc2ncccc2c(=O)n1-c1ccc(C#N)cc1

# System: not listed separately
# Assay: Clearance in Beagle dog at 0.5 mg/kg, iv
# Assay type: ADME, organism-based, Canis lupus familiaris
# Design: dose 0.5 mg/kg, route intravenous
# Settings: in vivo
# Procedure, shortened: as §1
row,clearance,SMILES
1,8.33 mL/min/kg,C[C@H](c1nc2ncccc2c(=O)n1-c1ccc(C#N)cc1)N(CC1CCS(=O)(=O)CC1)C(=O)Cc1ccc(F)c(C(F)(F)F)c1
2,16.7 mL/min/kg,CCS(=O)(=O)CCN(C(=O)Cc1ccc(F)c(C(F)(F)F)c1)[C@H](C)c1nc2ncccc2c(=O)n1-c1ccc(C#N)cc1

# System: not listed separately
# Assay: Apparent oral bioavailability in cynomolgus monkey at 2 mg/kg
# Assay type: ADME, organism-based, Macaca fascicularis
# Settings: in vivo, read-out: Fapp
row,bioavailability,SMILES
1,1%,C[C@H](c1nc2ncccc2c(=O)n1-c1ccc(C#N)cc1)N(CC1CCS(=O)(=O)CC1)C(=O)Cc1ccc(F)c(C(F)(F)F)c1
2,13%,CCS(=O)(=O)CCN(C(=O)Cc1ccc(F)c(C(F)(F)F)c1)[C@H](C)c1nc2ncccc2c(=O)n1-c1ccc(C#N)cc1

# System: PBL
# Assay: Toxicity in human PBL assessed as chromosomal aberrations at 7.81 to 1000 ug/mL
# Assay type: cell-based
# Settings: not given
# Procedure, shortened: (§2)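 Cultured human peripheral blood lymphocytes exposed at 7.81–1000 μg/mL, with and without S9 metabolic activation; chromosomal aberrations scored.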
row,SMILES,Activity
1,C[C@H](c1nc2ncccc2c(=O)n1-c1ccc(C#N)cc1)N(CC1CCS(=O)(=O)CC1)C(=O)Cc1ccc(F)c(C(F)(F)F)c1,Non-toxic
2,C[C@H](c1nc2ncccc2c(=O)n1-c1ccc(Cl)cc1)N(CC1CCS(=O)(=O)CC1)C(=O)Cc1ccc(C(F)(F)F)c(F)c1,Non-toxic
3,CCS(=O)(=O)CCN(C(=O)Cc1ccc(F)c(C(F)(F)F)c1)[C@H](C)c1nc2ncccc2c(=O)n1-c1ccc(C#N)cc1,Toxic

# System: not listed separately
# Assay: Clearance in cynomolgus monkey at 0.5 mg/kg, iv
# Assay type: ADME, organism-based, Macaca fascicularis
# Design: dose 0.5 mg/kg, route intravenous
# Settings: in vivo
# Procedure, shortened: as §1
row,clearance,SMILES
1,21.7 mL/min/kg,C[C@H](c1nc2ncccc2c(=O)n1-c1ccc(C#N)cc1)N(CC1CCS(=O)(=O)CC1)C(=O)Cc1ccc(F)c(C(F)(F)F)c1
2,12.3 mL/min/kg,CCS(=O)(=O)CCN(C(=O)Cc1ccc(F)c(C(F)(F)F)c1)[C@H](C)c1nc2ncccc2c(=O)n1-c1ccc(C#N)cc1

# System: not listed separately
# Assay: Clearance in mouse at 1 mg/kg, iv
# Assay type: ADME, organism-based
# Design: dose 1 mg/kg, route intravenous
# Settings: in vivo
# Procedure, shortened: as §1
row,clearance,SMILES
1,8.17 mL/min/kg,C[C@H](c1nc2ncccc2c(=O)n1-c1ccc(C#N)cc1)N(CC1CCS(=O)(=O)CC1)C(=O)Cc1ccc(F)c(C(F)(F)F)c1
2,5.83 mL/min/kg,CCS(=O)(=O)CCN(C(=O)Cc1ccc(F)c(C(F)(F)F)c1)[C@H](C)c1nc2ncccc2c(=O)n1-c1ccc(C#N)cc1

# System: not listed separately
# Assay: Apparent oral bioavailability in Beagle dog at 2 mg/kg
# Assay type: ADME, organism-based, Canis lupus familiaris
# Settings: in vivo, read-out: Fapp
row,bioavailability,SMILES
1,1.6%,C[C@H](c1nc2ncccc2c(=O)n1-c1ccc(C#N)cc1)N(CC1CCS(=O)(=O)CC1)C(=O)Cc1ccc(F)c(C(F)(F)F)c1
2,69%,CCS(=O)(=O)CCN(C(=O)Cc1ccc(F)c(C(F)(F)F)c1)[C@H](C)c1nc2ncccc2c(=O)n1-c1ccc(C#N)cc1

# Target: T1, C-X-C chemokine receptor type 3 (Homo sapiens, UniProt P49682)
# T1 sequence (P49682 whole entry): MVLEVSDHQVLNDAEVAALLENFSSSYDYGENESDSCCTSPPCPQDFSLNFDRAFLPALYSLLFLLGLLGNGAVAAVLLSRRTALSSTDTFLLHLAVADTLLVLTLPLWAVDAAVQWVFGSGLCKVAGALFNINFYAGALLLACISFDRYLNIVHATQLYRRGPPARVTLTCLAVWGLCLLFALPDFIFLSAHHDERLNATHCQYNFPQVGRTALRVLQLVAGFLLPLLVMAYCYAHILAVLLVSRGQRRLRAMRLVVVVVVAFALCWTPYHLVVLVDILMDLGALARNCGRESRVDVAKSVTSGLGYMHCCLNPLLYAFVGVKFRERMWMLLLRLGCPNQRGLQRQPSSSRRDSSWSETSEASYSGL
# Assay: Displacement of [125I]-IP-10 from CXCR3 in presence of 100% human serum
# Settings: not given
row,IC50,SMILES
1,12 nM,C[C@H](c1nc2ncccc2c(=O)n1-c1ccc(C#N)cc1)N(CC1CCS(=O)(=O)CC1)C(=O)Cc1ccc(F)c(C(F)(F)F)c1
2,13 nM,C[C@H](c1nc2ncccc2c(=O)n1-c1ccc(Cl)cc1)N(CC1CCS(=O)(=O)CC1)C(=O)Cc1ccc(C(F)(F)F)c(F)c1

# System: PBL
# Assay: Toxicity in human PBL assessed as chromosomal aberrations at 7.81 to 1000 ug/mL in the presence of S9
# Assay type: cell-based
# Settings: not given
# Procedure, shortened: as §2
row,SMILES,Activity
1,C[C@H](c1nc2ncccc2c(=O)n1-c1ccc(C#N)cc1)N(CC1CCS(=O)(=O)CC1)C(=O)Cc1ccc(F)c(C(F)(F)F)c1,Non-toxic
2,C[C@H](c1nc2ncccc2c(=O)n1-c1ccc(Cl)cc1)N(CC1CCS(=O)(=O)CC1)C(=O)Cc1ccc(C(F)(F)F)c(F)c1,Non-toxic
3,CCS(=O)(=O)CCN(C(=O)Cc1ccc(F)c(C(F)(F)F)c1)[C@H](C)c1nc2ncccc2c(=O)n1-c1ccc(C#N)cc1,Toxic

# Target: T1, C-X-C chemokine receptor type 3
# Assay: Displacement of [125I]-IP-10 from CXCR3
# Settings: not given
row,IC50,SMILES
1,8 nM,C[C@H](c1nc2ncccc2c(=O)n1-c1ccc(C#N)cc1)N(CC1CCS(=O)(=O)CC1)C(=O)Cc1ccc(F)c(C(F)(F)F)c1

# Target: Cytochrome P450 2D6 (Homo sapiens, UniProt P10635)
# Sequence (P10635 whole entry): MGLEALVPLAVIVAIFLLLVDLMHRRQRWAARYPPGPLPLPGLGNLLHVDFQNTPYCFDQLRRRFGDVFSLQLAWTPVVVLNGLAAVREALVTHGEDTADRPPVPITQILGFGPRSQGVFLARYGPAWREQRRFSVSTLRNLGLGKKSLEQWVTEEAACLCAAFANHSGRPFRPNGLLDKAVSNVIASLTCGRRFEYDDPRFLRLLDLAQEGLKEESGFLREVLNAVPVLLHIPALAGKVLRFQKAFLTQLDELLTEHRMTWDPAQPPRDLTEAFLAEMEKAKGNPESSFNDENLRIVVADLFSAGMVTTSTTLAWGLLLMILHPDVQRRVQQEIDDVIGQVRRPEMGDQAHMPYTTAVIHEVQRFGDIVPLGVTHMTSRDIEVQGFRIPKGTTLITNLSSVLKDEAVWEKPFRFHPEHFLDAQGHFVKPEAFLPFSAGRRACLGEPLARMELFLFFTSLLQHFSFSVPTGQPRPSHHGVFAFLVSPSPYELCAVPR
# Assay: Inhibition of CYP2D6
# Assay type: ADME
# Settings: not given
row,IC50,SMILES
1,> 10000 nM,C[C@H](c1nc2ncccc2c(=O)n1-c1ccc(Cl)cc1)N(CC1CCS(=O)(=O)CC1)C(=O)Cc1ccc(C(F)(F)F)c(F)c1

# System: not listed separately
# Assay: Mean residence time in cynomolgus monkey at 0.5 mg/kg, iv
# Assay type: ADME, organism-based, Macaca fascicularis
# Design: dose 0.5 mg/kg, route intravenous
# Settings: in vivo
# Procedure, shortened: as §1
row,MRT,SMILES
1,1.7 h,CCS(=O)(=O)CCN(C(=O)Cc1ccc(F)c(C(F)(F)F)c1)[C@H](C)c1nc2ncccc2c(=O)n1-c1ccc(C#N)cc1

# System: not listed separately
# Assay: Mean residence time in Beagle dog at 0.5 mg/kg, iv
# Assay type: ADME, organism-based, Canis lupus familiaris
# Design: dose 0.5 mg/kg, route intravenous
# Settings: in vivo
# Procedure, shortened: as §1
row,MRT,SMILES
1,1.2 h,CCS(=O)(=O)CCN(C(=O)Cc1ccc(F)c(C(F)(F)F)c1)[C@H](C)c1nc2ncccc2c(=O)n1-c1ccc(C#N)cc1
